Screening data as filed in PubChem BioAssay.
TCR CD3 inh: inhibitors of human TCR-CD3 interaction; TAMRA-labeled TCR probe fluorescence, biochemical; inhibition, % at 9.4 µM; 360,000 compounds, 0.37% hits; in the data active = inhibition above about 19%;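 also: recombinant mutant TCR 2C K166C tagged with TAMRA read by polarization; 0% = receptor in buffer alone and 100% = receptor with positive control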
Apaf-1 inh: blocks human Apaf-1 apoptosome activity; O14727; reconstituted apoptosome caspase-3 activity, DEVD-Rh110 fluorescence; inhibition, % at 20 µM; AID 489030; 330,000 compounds, 0.71% hits; active = inhibition of at least 40% at 20 µM;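 also: plate controls were DMSO wells for no effect and DEVD-CHO caspase inhibitor wells for full effect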
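Material: cell-free apoptosome with Apaf-1, procaspase-3 and caspase-9; Buffer or medium: Hepes pH 7.5 with detergent and BSA; Reagent: cytochrome c trigger plus (Z-DEVD)2-Rh110 caspase-3 substrate; Times: compound with Apaf-1, dATP, procaspase-3 30 min, then 50 min reaction, room temperature; Technique: Rh110 fluorescence intensity.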
SIAE primary: blocks human sialic acid acetylesterase. Q9HAT2. SIAE FP-Rh probe binding, fluorescence polarization. inhibition, % at 9.66 µM. 370,000 compounds, 0.69% hits;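 active = inhibition above a cutoff: mean of compounds within the control limits plus 3 SD of those, cut at about 17% in these data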;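 also: 0% = plate median of compound wells and 100% = probe without SIAE protein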
GSTO1 inh: GSTO1 inhibition, counter-screen for RBBP9 inhibitors; P78417; recombinant GSTO1, activity-based probe fluorescence polarization; inhibition, % at 5.96 µM; 300,000 compounds, 1.1% hits; AID 1974;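 active = inhibition above the campaign mean inhibition plus 3 SD, cut at about 35% in these data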;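 also: 0% = GSTO1-1 with DMSO and 100% = wells lacking GSTO1-1 enzyme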
TDP2 absorb: blocks human TDP2 phosphodiesterase activity | O95551 | recombinant TDP2, T5PNP hydrolysis, p-nitrophenol absorbance 415 nm | inhibition, % at 12.8 µM | 370,000 compounds, 0.34% hits;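 active = inhibition above the mean of all tested compounds plus 3 SD, set per campaign, cut at about 25% in these data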;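 also: 0% = DMSO with enzyme and 100% = buffer with substrate but no TDP2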
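test system = human TDP2 enzyme | input = TDP2 enzyme at 120 nM final | medium = 50 mM Tris-HCl pH 7.5 with Mg2+, KCl, DTT, BSA | also added = T5PNP substrate, 5 mM | times = 2 h at 37 °C | technique = epi absorbance | benchmarks = high control without enzyme, low control DMSO plus TDP2 | replication = each compound tested once, singlicate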
PAD4 FP inh: PAD4 (human) enzyme inhibition. Q9UM07. recombinant PAD4, RCA probe fluorescence polarization. inhibition, % at 6.36 µM. 330,000 compounds, 0.41% hits. AID 485272;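 active = percent inhibition above a cutoff equal to the mean of all tested compounds plus 3 SD, cut at about 15% in these data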;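 also: 0% = PAD4 with RCA probe and DMSO and 100% = probe without PAD4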
SIAE confirm: confirmation of human SIAE inhibitors; SIAE FP-Rh activity-based probe, fluorescence polarization; 2,300 compounds, 13% hits; shares compounds with SIAE primary; inhibition, % at 9.66 µM; AID 1117263;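 active = mean inhibition of the replicates above the hit cutoff set in the primary screen, cut at about 17% in these data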;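 also: 0% = SIAE with DMSO and probe and 100% = probe without SIAE; inhibitors lower polarization as more probe stays unbound to SIAE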
* hit, by the source's call; . = not tested or not shown. Hits are enriched below; roughly 2.4% of the tested compounds scored in any of these assays.

SMILES	TCR CD3 inh	Apaf-1 inh	SIAE primary	GSTO1 inh	TDP2 absorb	PAD4 FP inh	SIAE confirm
O=C(CCN1C(=O)/C(=C\c2cccc(Br)c2)SC1=S)NCCCN1CCOCC1	7	10	-11	5	10	-14	.
CCOc1ccc(CCNC(=O)Cc2ccc(NC(=O)C3=C(C)OCCS3)cc2)cc1	5	-4	19*	-1	-5	-1	8
COc1ccc(CC(=O)c2ccc(OC)c(OC)c2)cc1	0	13	17*	9	-7	0	3
COC(=O)[C@H]1C[C@@H]1[C@H](NC(=O)[C@H]1C[C@@H]1[C@H](NC(=O)OCc1ccccc1)c1ccccc1)c1ccccc1	-2	27	20*	-2	-1	-1	-3
O=c1cc(-c2c(F)c(F)c(F)c(F)c2F)oc2ccccc12	6	4	11	-59	1	5	.
O=C1c2ccccc2-c2cccc(C(=O)N3CCCCC3)c21	-11	-12	-10	7	-11	2	.
COc1ccc(Nc2cc(C)c3cc([N+](=O)[O-])ccc3n2)cc1	-5	24	24*	-2	11	-2	2
O=C(NN=Cc1ccc(N2CCOCC2)s1)c1ccc([N+](=O)[O-])cc1	2	3	24*	.	-11	-4	1
CC(=O)NC(c1ccc(Cl)cc1)c1ccc2cccnc2c1O (stereo not given)	-2	.	17*	.	-3	.	10
CCC(=O)NS(=O)(=O)c1cccnc1Nc1ccc(Cl)cc1	-5	-2	-3	1	7	-7	.
O=C(COC(=O)C1COc2ccccc2O1)NC(=O)NC1CCCCC1 (stereo not given)	-6	12	47*	-9	-3	0	-3
O=C(CCc1c[nH]c2ccccc12)Nc1ccc(Nc2ccncc2)cc1	-4	.	26*	.	6	.	21*
COc1ccc(NC(=O)Nc2ccc3c(c2)C(=O)N([C@H](C)CO)C[C@H](C)[C@@H](CN(C)S(=O)(=O)c2ccc(OC)cc2)O3)cc1	1	24	22*	.	-8	1	-4
Oc1ccccc1-c1nc(NCCN2CCOCC2)c2ccccc2n1	-4	17	-3	-3	0	-3	.
O=C(O)CNC(=O)c1ccc2c(c1)OCCO2	1	-22	1	7	4	-2	.
CCOc1ccc(NS(=O)(=O)c2ccc(N)cc2)cc1	-8	5	-1	-4	-8	4	.
C(=N\C(/N=C/c1ccco1)c1ccco1)/c1ccco1	2	14	5	19	10	-1	.
O=C(CCc1c[nH]c2ccccc12)Nc1ccc(Nc2ccccc2)cc1	-8	.	17*	.	0	.	13
Cc1cccc(NS(=O)(=O)c2cccc(C(=O)N3CCN(C/C=C/c4ccccc4)CC3)c2)c1	12	6	-10	.	-8	4	.
Cc1ccccc1OCC(=O)OCC(=O)c1cc(C)n(C2CC2)c1C	-6	5	8	.	-1	.	.
Cc1[nH][nH]c(=O)c1C(c1ccc(O)c([N+](=O)[O-])c1)c1c(C)[nH][nH]c1=O	-4	8	4	27	13	-9	.
COCCN(CCOC)C(=S)Nc1cc(S(=O)(=O)N(C)C)ccc1C	6	-5	20*	-2	5	5	-4
COC(=O)CC1C(=O)NCCN1C(=O)CSc1nc2cc(Cl)ccc2o1 (stereo not given)	2	0	21*	3	-15	-2	3
COc1cc(S(=O)(=O)N2CCCCC2)ccc1NC(=O)c1ccncc1	-3	3	5	3	1	-1	.
CC(=O)NC(=S)Nc1ccc(NC(=S)NC(=O)/C=C/c2ccco2)cc1	0	-11	31*	6	-5	3	-28
SMILES	TCR CD3 inh	Apaf-1 inh	SIAE primary	GSTO1 inh	TDP2 absorb	PAD4 FP inh	SIAE confirm
O=C(CSc1nc2ccc(Cl)cc2[nH]1)Nc1ccc2[nH]c(=O)[nH]c2c1	-8	6	18*	-53	2	-6	2
CC(C)(C)c1cc(C(=O)C[n+]2ccc(C(=O)NCCCO)cc2)cc(C(C)(C)C)c1O	-2	-13	18*	-5	7	-4	0
COc1ccc(-c2csc3ncnc(N4CCN(CCO)CC4)c23)cc1	-3	3	5	4	-10	-1	.
O=C1Cc2ccccc2N1c1ccccc1	-1	11	-3	2	0	2	.
CCCCC1=CC2=CC(=O)C(C)(OC(=O)CC)C(=O)C2=CN1CC(C)C (stereo not given)	4	15	10	31	1	-1	.
COc1ccc(N(C)S(=O)(=O)c2cccc(C(=O)OC(C(=O)Nc3cc(C)cc(C)c3)c3ccccc3)c2)cc1 (stereo not given)	0	1	-58	-5	6	0	.
CCCN(CCC)C(=O)c1c(NC(=O)CC)sc2c1CCCCC2	6	12	22*	2	6	-3	-5
Cc1cc(C)n2nc(SCCOc3ccc(F)cc3)nc2n1	-6	0	6	3	10	-3	.
COc1c2occc2c(OC)c2c(=O)cc(C)oc12	-14	-1	-3	5	6	0	.
COc1ccc(-c2cc(-c3ccccc3)c(C#N)c(S(C)(=O)=O)n2)cc1	1	31	10	-13	-5	1	.
O=C1NC(=S)S/C1=C\c1cc(Cl)cc(Cl)c1O	-55	.	-71	.	-5	.	.
CCOc1cc(N2CCOCC2)c(OCC)cc1NC(=O)COC(=O)C1CCCN1S(=O)(=O)c1ccccc1F (stereo not given)	1	-1	5	.	-3	0	.
CN(C)c1ccc(CN(CC2CCCO2)C(=O)c2cc3ccccc3o2)cc1 (stereo not given)	5	10	20*	.	5	.	-1
COc1ccc(C(=O)CSc2nnc(-c3ccco3)n2C)cc1	-3	0	9	7	-7	-7	.
CC(=O)c1cccc(NC(=O)C2Cc3c(-c4ccccc4)ccnc3O2)c1 (stereo not given)	0	.	3	.	-10	.	.
C/C(=N\NC(=O)CCc1c[nH]c2ccccc12)c1ccc([N+](=O)[O-])cc1	-3	-7	18*	-4	5	2	4
CSc1nc(C)c(Oc2ccccc2)c(=O)n1C	-1	1	-1	2	1	1	.
COc1ccc(Cl)cc1C(=O)NNC(=O)COC(=O)CCN=C1NS(=O)(=O)c2ccccc21	15	4	1	2	-1	-2	.
